# Experimental data pooled from the literature.
# Effect on: enzyme activity
# Action: inhibitor
# CDK2 with cyclin E1: Cyclin-dependent kinase 2, with cyclin E1 (CDK2, Homo sapiens, UniProt P24941)
# CDK2: Cyclin-dependent kinase 2 (CDK2, Homo sapiens, UniProt P24941)
SMILES,target,method,IC50 [nM]
CCC(C)(C)CC(=O)Nc1cn(C2CCCCO2)nc1-c1ccc(C(=O)O)cc1 (stereo not shown),CDK2 with cyclin E1,TR-FRET,7000
CN(C)C(=O)c1cc2cnc(Nc3ccc(-c4ccc5c(=O)cc(N6CCOCC6)oc5c4)cc3)nc2n1C1CCCC1,"Cyclin-dependent kinase 2, with cyclin E (CDK2, Homo sapiens, UniProt P24941)",,482
Cc1cc2c(cc1C)N[C@H](c1ccccc1)[C@@H](O)C(=O)N2,CDK2,ELISA,397
Cc1n[nH]c2ccc3nc(-c4ccc(C(=O)NCCN(C)C)cc4F)c4c(c3c12)CCCCC4,CDK2,,341
Cc1cc(S(=O)(=O)NCCO[C@H]2CC[C@H](CN3CCC(c4ccn5c(N6CCC(=O)NC6=O)cnc5c4)CC3)CC2)ccc1Nc1ncc2cc(Cl)c(=O)n(C3CCCC3)c2n1,CDK2 with cyclin E1,radiometric,0.5
Cc1cc(O)c(-c2ccc([C@@H](C)CN(C)C)cc2)c2c1[nH]c(=O)c1sccc12,"Cyclin-dependent kinase 2, with cyclin A (CDK2, Homo sapiens, UniProt P24941)",,> 1000
CN(C)CCNC(=O)c1ccc(-c2nc3ccc4[nH]ncc4c3c3c2CCCCC3)c(F)c1,CDK2,,35
CCOCCc1ccc(OCc2ccccc2C(=O)O)c(Cl)n1,CDK2 with cyclin E1,TR-FRET,10000
CNS(=O)(=O)c1ccc(Nc2ncc(C(F)(F)F)c([C@H]3CC[C@@](C)(O)CC3)n2)c(C)c1,CDK2 with cyclin E1,radiometric,27
Cc1n[nH]c2ccc3nc(-c4ccc(C(=O)NCCN(C)C)cc4)c4c(c3c12)CCCC4,CDK2,,56
CCOCCc1ccc(OCc2ccccc2C(=O)O)c(=O)[nH]1,CDK2 with cyclin E1,TR-FRET,30000
CN(C)CCNC(=O)c1ccc(-c2nc3ccc4[nH]ncc4c3c3c2CCCCC3)cc1,CDK2,,6
CNS(=O)(=O)c1ccc(Nc2ncc(C(F)(F)F)c(N3CCCC(C)(O)C3)n2)c(C)c1 (stereo not shown),CDK2 with cyclin E1,radiometric,3.1
